ChEMBL document CHEMBL2062493, “Synthesis and evaluation of [¹¹C]Cimbi-806 as a potential PET ligand for 5-HT₇ receptor imaging” (Bioorg Med Chem, 2012)

Legend:
[1] = Lipophilicity, log D of the compound at pH 7.4 by HPLC analysis; type: physicochemical; settings: buffer
Summary of the method: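 Measured by RP-HPLC on a C8 column at 37 °C with 50:50 25 mM sodium phosphate pH 7.4/MeOH at 2 mL/min and UV detection at 254 nm. LogD was derived from log retention factor via a calibration line of reference compounds with known logD.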

[2] = Displacement of [3H]SB269970 from 5HT7R in Danish Landrace pig brain section after 2 hrs by autoradiography; design: species or system Sus scrofa
Summary of the method: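 Pig brain sections incubated 2 h with [3H]SB-269970 plus varying competitor in 50 mM Tris–HCl pH 7.4. Washes were 3 × 5 min in ice-cold buffer, then a dip in ice-cold water. Sections were dried and exposed to tritium-sensitive plates for 14 days. Specific binding (total minus non-specific) was plotted against competitor concentration.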

[3] = Drug uptake in Danish Landrace pig thalamus at 468+/-31 MBq, iv up to 20 mins by PET scanning; type: ADME, organism-based, Sus scrofa; settings: in vivo
Summary of the method: (§1)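 Images were co-registered to an MRI atlas of the pig brain. Striatum was the mean of caudate and putamen, thalamus the mean of lateral and medial thalamus, and each region left/right averaged. Uptake is expressed as SUV (kBq/mL normalized to injected dose per kg). For the blocking condition, SB-269970 was infused at 0.5–1.0 mg/kg/h from 30 min before the second scan.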

[4] = Drug uptake in Danish Landrace pig striatum at 468+/-31 MBq, iv up to 20 mins by PET scanning; type: ADME, organism-based, Sus scrofa; settings: in vivo; summary of the method: as §1
[5] = Drug uptake in Danish Landrace pig cerebellum at 468+/-31 MBq, iv up to 20 mins by PET scanning; type: ADME, organism-based, Sus scrofa; settings: in vivo; summary of the method: as §1
[6] = Drug uptake in Danish Landrace pig thalamus at 468+/-31 MBq, iv after 20 mins by PET scanning; type: ADME, organism-based, Sus scrofa; settings: in vivo; summary of the method: as §1
[7] = Drug uptake in Danish Landrace pig striatum at 468+/-31 MBq, iv after 20 mins by PET scanning; type: ADME, organism-based, Sus scrofa; settings: in vivo; summary of the method: as §1
[8] = Drug uptake in Danish Landrace pig cerebellum at 468+/-31 MBq, iv after 20 mins by PET scanning; type: ADME, organism-based, Sus scrofa; settings: in vivo; summary of the method: as §1
[9] = Drug uptake in Danish Landrace pig thalamus pre-treated with SB269970 at 468+/-31 MBq, iv administered 30 mins post SB269970-treatment measured up to 20 mins by PET scanning; type: ADME, organism-based, Sus scrofa; settings: in vivo; summary of the method: as §1
[10] = Drug uptake in Danish Landrace pig striatum pre-treated with SB269970 at 468+/-31 MBq, iv administered 30 mins post SB269970-treatment measured up to 20 mins by PET scanning; type: ADME, organism-based, Sus scrofa; settings: in vivo; summary of the method: as §1
[11] = Drug uptake in Danish Landrace pig cerebellum pre-treated with SB269970 at 468+/-31 MBq, iv administered 30 mins post SB269970-treatment measured up to 20 mins by PET scanning; type: ADME, organism-based, Sus scrofa; settings: in vivo; summary of the method: as §1
Plasma [12] = assay: Drug metabolism in Danish Landrace pig plasma at 468+/-31 MBq, iv; type: ADME, Sus scrofa
Summary of the method: (§2)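 Blood was drawn at 2.5–90 min and centrifuged; plasma was filtered 0.45 µm and analysed for parent and radiometabolites by column-switching HPLC with online radioactivity detection. For the blocking condition, SB-269970 was infused at 0.5–1.0 mg/kg/h from 30 min before the second scan and continued throughout it.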

Plasma [13] = assay: Drug metabolism in Danish Landrace pig plasma pre-treated with SB269970 at 468+/-31 MBq, iv administered 30 mins post SB269970-treatment measured upto 90 mins; type: ADME, organism-based, Sus scrofa; settings: in vivo; summary of the method: as §2
[14] = Free fraction in Danish Landrace pig plasma at 5 MBq after 3 hrs by equilibrium dialysis; type: ADME, cell-free, Sus scrofa

Compound | logD [1] | Ki [2] | Drug uptake [3] | Drug uptake [4] | Drug uptake [5] | Drug uptake [6] | Drug uptake [7] | Drug uptake [8] | Drug uptake [9] | Drug uptake [10] | Drug uptake [11] | Drug metabolism (Plasma [12]) | Drug metabolism (Plasma [13]) | fraction unbound at 3 h, 5 MBq [14]
COc1cccc(OC)c1-c1cccc(CCN(C)C)c1 | 4.4 | 8.82 nM | – | – | – | – | – | – | – | – | – | – | – | –
COc1cccc(OC)c1-c1cccc(CCN(C)[11CH3])c1 | – | – | Active | Active | Active | Not Active | Not Active | Not Active | Not Active | Not Active | Not Active | Active | Active | 0.235
